Experiments:
[1] = system: bovine type II collagen antibody; test: Collagen antibody level in CIA mice serum; assay type: in vivo, DBA1 mice; settings: CIA mice serum at end of study, ELISA, N = 6
Summary of the method: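 Serum came from CIA DBA1 mice (N = 6 per group) at the end of the study, spun at 10,000 rpm for 10 min, then cleared at 10,000 rpm for 3 min and diluted 1:40,000. Anti-bovine type II collagen ELISA: wells blocked 1 h at room temperature; standards and samples 2 h; secondary antibody 1 h; TMB 15 min; stopped and read at A450. Levels were taken from a standard curve; mean ± SEM.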

[2] = system: collagen-induced arthritis (CIA) joints; test: Histopathology study of limbs; assay type: in vivo, DBA1 mice; settings: MTX 1.5 mg/kg i.p., CIA mice limbs, H&E, N = 4

SMILES: CN(Cc1cnc2nc(N)nc(N)c2n1)c1ccc(C(=O)N[C@@H](CCC(=O)O)C(=O)O)cc1 [MTX, Methotrexate]
- bovine collagen antibody level in serum compared to vehicle group [1]: lower
- histopathological changes (inflammation, synovial hyperplasia, cartilage/bone erosion) [2]: reduced occurrence of the changes
